Compound activity from PubChem BioAssay.
DNMT1 block: DNMT1 (human) enzyme inhibition; P26358; DNMT1 molecular beacon, Hinp1I cleavage, fluorescence; inhibition (reported as % activation of signal), % at 10 µM; 360,000 compounds, 0.83% hits; in the data active = inhibition above about 50%
STEP inh: blocks human striatal-enriched tyrosine phosphatase; AID 588621; inhibition, % at 20 µM; P54829; 360,000 compounds, 0.25% hits; recombinant STEP, OMFP fluorogenic substrate, fluorescence;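 active = inhibition at 20 µM, scaled per plate between control wells, above about 37%, limit read from the data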;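 also: 0% = DMSO with enzyme and substrate and 100% = substrate only without enzyme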
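Material: STEP (striatal-enriched tyrosine phosphatase) enzyme, cell-free | Medium: 50 mM Bis-Tris pH 6.0 with 2.5 mM DTT and 0.005% Tween 20 | Read-out: Percent inhibition scaled to no-enzyme and uninhibited-enzyme controls, plate-pattern corrected | Signal: Fluorescence read at 480 nm ex / 540 nm em | Times: 20 min reaction, room temperature, in the dark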
Scp1 inh: inhibitors of human Scp-1 phosphatase | 340,000 compounds, 0.88% hits | AID 493091 | inhibition, % at 20 µM | Recombinant Scp1, phosphopeptide, malachite green phosphate absorbance;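 active = inhibition above about 50% at 20 µM, limit read from the data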;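 also: plate controls were DMSO wells with enzyme for no effect and wells lacking enzyme for full effect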
Target sequence (Q9GZU7 76-261 limits assumed): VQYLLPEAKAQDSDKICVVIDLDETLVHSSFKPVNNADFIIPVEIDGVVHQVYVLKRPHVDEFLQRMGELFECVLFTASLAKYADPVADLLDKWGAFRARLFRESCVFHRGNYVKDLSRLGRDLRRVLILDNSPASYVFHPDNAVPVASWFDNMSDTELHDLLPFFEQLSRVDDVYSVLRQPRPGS
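assay system = SCP-1 phosphatase catalytic domain, residues 76-261 | buffer or medium = 50 mM Tris acetate pH 5.5, 0.005% Tween-20, 10 mM MgCl2 | incubation = enzyme reaction 45 min at room temperature, colour 5 min, stabilisation 30 min | signal = Phosphate-binding colour reagent, absorbance read at 630 nm | measure = % inhibition at 20 µM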
SUMO1-SIM PPI: modulators of human SUMO1-mediated protein-protein interactions; SUMO1 binding to a labelled peptide, TR-FRET, 1 h; 360,000 compounds, 0.33% hits; P63165; inhibition, % at 20 µM; in the data active = inhibition above about 37%
Target sequence (P63165 whole entry, looked up): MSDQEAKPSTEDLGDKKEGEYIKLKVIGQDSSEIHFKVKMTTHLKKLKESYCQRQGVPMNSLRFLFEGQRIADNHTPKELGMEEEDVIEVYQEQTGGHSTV
LMPTP inh: LMPTP (human) inhibition; P24666; recombinant LMPTP-A, OMFP fluorogenic substrate, fluorescence intensity; inhibition, % at 20 µM; 360,000 compounds, 0.22% hits; AID 651560;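 active = compounds that cut the enzyme signal by at least half of the control window in the single-dose screen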;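 also: plate controls were DMSO wells with enzyme plus substrate for no effect and substrate without enzyme for full effect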
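Test system: LMPTP-A, protein tyrosine phosphatase of low molecular weight; Input: 0.625 nM enzyme; Incubation: 50 min dark incubation at room temperature; Signal: endpoint fluorescence intensity from OMFP dephosphorylation; Read-out basis: % inhibition versus control wells.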
NadD block: NadD (S. aureus) enzyme inhibition; purified NadD enzyme, colorimetric absorbance read-out; inhibition, % at 20 µM; 360,000 compounds, 0.78% hits; in the data active = inhibition above about 26%
DNMT1 inh conf: DNMT1 inhibition confirmation, single concentration; shares compounds with DNMT1 block; DNMT1 molecular beacon HinP1I cleavage, fluorescence; inhibition, % at 10 µM; 2,300 compounds, 8% hits; AID 602385;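 active = average inhibition of at least 30% in the single-concentration confirmation test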
Beacon interf: beacon fluorescence artifact counter-screen; activation (fluorescence interference), % at 10 µM; shares compounds with DNMT1 block; DNMT1 molecular beacon spectral interference counterscreen, fluorescence 485/520; 2,300 compounds, 1% hits;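 active = activation of at least 30% at 10 µM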;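 also: DNMT1 catalytic domain with a HinP1I cleavage step and a FAM/dabcyl DNA beacon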
The depositor's hits bear a star; · = not tested or not shown. Compounds with a hit are over-represented: about 2.4% of the library has one in this group of screens.

SMILES	DNMT1 block	STEP inh	Scp1 inh	SUMO1-SIM PPI	LMPTP inh	NadD block	DNMT1 inh conf	Beacon interf
Cc1ccc(NS(=O)(=O)c2cccc3nsnc23)cc1	0	2	0	-33	-1	-3	·	·
CCOc1c(OC(C)=O)ccc(/C=C2\N=C(SCC)SC2=O)c1[N+](=O)[O-]	-16	2	-14	-35	0	5	·	·
COc1cccc(CNC(=O)CCNS(=O)(=O)c2ccc3c(c2)oc(=O)n3C)c1	1	-2	16	2	0	-2	·	·
O=[N+]([O-])c1ccc(COc2cccc(CNc3ccc(Br)cc3)c2)cc1	71*	2	-1	-6	5	7	5	6
COc1cccc(OC)c1C(=O)Nc1sc2c(c1C(N)=O)CCN(Cc1ccccc1)C2	-7	1	-9	-4	-1	1	·	·
CCOc1cccc2cc(-c3nnc(NCc4ccc5c(c4)OCO5)s3)c(=O)oc12	70*	3	1	1	33	28	0	-5
COc1ccccc1C(=O)COC(=O)c1cc([N+](=O)[O-])ccc1N1CCOCC1	-9	6	-13	-19	1	-8	·	·
COC(=O)c1ccc(C2/C(=C(\O)c3ccc4c(c3)OCCO4)C(=O)C(=O)N2c2nnc(C)s2)cc1 (stereo unspecified)	0	6	-7	-18	-1	6	·	·
CCOc1ccc(NC(=S)NC(=O)/C=C/c2ccc(C)cc2)c([N+](=O)[O-])c1	53*	2	-11	-5	1	6	2	-4
O=C(Cn1cnnn1)OCC(=O)c1ccc(Cl)s1	58*	-2	-2	-3	2	4	7	2
CN1CCN(c2ccc(Nc3ccnc4cc(Cl)ccc34)cc2)CC1	11	1	8	-16	15	-5	·	·
CC(=O)c1ccc(C(=O)Nc2sc3c(c2C(N)=O)CCN(Cc2ccccc2)C3)cc1	84*	-13	·	-6	2	6	10	3
CCN(CC(=O)Nc1c(C(=O)OC)[nH]c2ccc(Cl)cc12)c1ccc2c(c1)OCO2	-17	3	-6	-3	1	16	·	·
CC(C)(C)C(=O)Nc1nnc(CC(=O)NCc2ccccc2)s1	61*	10	-3	-2	0	1	7	4
O=C(N/N=C/c1ccc(Br)cc1)c1ccc(NC(=O)c2ccccc2)cc1	74*	9	16	11	21	15	-1	-6
O=C(CSc1nnnn1-c1ccccc1)NC(=O)NCc1ccco1	68*	-2	42	27	30	7	0	-1
CCC(=O)Nc1cccc(C2=NOC3(C2)C[C@@H](C(N)=O)N(C(=O)COc2ccc(Cl)cc2)C3)c1 (stereo partly specified)	-5	-2	-4	2	-1	3	·	·
CN=C1c2cc3cc(OC)ccc3n2CCN1Cc1ccccc1	0	1	-2	-14	0	-4	·	·
COc1ccc(C)cc1S(=O)(=O)N(C)CC(=O)N1CCN(C)CC1	1	0	-6	-3	0	0	·	·
CN(C)C(=O)CSc1nnc(CCN)o1	2	-2	-3	0	-2	-3	·	·
CCOC(=O)c1c(NC(=O)C2CCCO2)sc(C(=O)OC(C)(C)C)c1C (stereo unspecified)	51*	8	0	5	2	6	2	5
Cc1cc(/C=C2/SC(=O)N(CC(=O)N3CCOCC3)C2=O)c(C)n1-c1ccccc1F	1	2	-7	0	-3	0	·	·
CCn1ccc(C(=O)NC2C(=O)N3C(C(=O)O)=C(C)CSC23)n1 (stereo unspecified)	-2	0	-6	1	-1	4	·	·
CCCOc1ccc(Cc2nn3c(=O)/c(=C/c4ccco4)sc3nc2=O)cc1	86*	6	31	8	6	4	5	4
